{"source": "paper PMC5568800", "about": "(Investigative ophthalmology & visual science, 2009)", "key": {"W587F X2IRBP [1]": {"molecular_target": "W587F X2IRBP", "experiment": "Titration monitoring enhancement of retinol fluorescence, W587F mutant", "assay_type": "binding, Xenopus", "conditions": "read-out: Kd, Enhancement, 11-cis retinol, excitation 324 nm, emission 475 nm, Figure 7", "summary_of_the_method": "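The W587F mutant was introduced into X2IRBP-pET30 by site-directed mutagenesis, sequence-verified, then expressed in E. coli BLR(DE3) (1 mM IPTG, 22°C, 18 h) and purified by Ni-affinity, TEV cleavage and Q Sepharose. 11-cis retinol, made by NaBH4 reduction of 11-cis retinal and HPLC-checked, was titrated in. Kd came from a nonlinear least-squares single-site-class fit.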"}, "[2]": {"molecular_target": "X2IRBP (second module of Xenopus IRBP), wild-type sequence", "assay_type": "binding", "conditions": "read-out: Kd, Enhancement", "summary_of_the_method": "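Purified X2IRBP (Xenopus IRBP 313–612; His-fusion, TEV-cleaved, Ni and anion-exchange purified; quantified by A280 and amino acid analysis) was titrated with all-trans or 11-cis retinol. 11-cis retinol was made by NaBH4 reduction of 11-cis retinal. For all-trans, nonspecific signal from titration into fluorescence-matched NAT was subtracted and three independent titrations were averaged. Kd came from a nonlinear least-squares single-site-class fit.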"}, "W450F X2IRBP [3]": {"molecular_target": "W450F X2IRBP", "experiment": "Titration monitoring enhancement of retinol fluorescence, W450F mutant", "assay_type": "binding, Xenopus", "summary_of_the_method": "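All-trans retinol titration of the E. coli-expressed, TEV-cleaved Xenopus X2IRBP mutant, read as retinol fluorescence enhancement (ex 330 nm, em 480 nm). Nonspecific signal was subtracted using a titration into fluorescence-matched NAT solution, and the inner filter effect was corrected graphically. Three independent titrations were averaged. Kd from a nonlinear least-squares fit assuming a single type of noninteracting site.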"}, "[4]": {"molecular_target": "X2IRBP (second module of Xenopus IRBP), wild-type sequence", "experiment": "Titration monitoring quenching of tryptophan", "assay_type": "binding", "conditions": "read-out: Kd, Quenching, excitation 280 nm, emission 340 nm", "summary_of_the_method": "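Purified X2IRBP (Xenopus IRBP 313–612, TEV-cleaved His-fusion, Ni plus Q Sepharose purified) was titrated with all-trans or 11-cis retinol (ethanol stocks). Protein fluorescence at 340 nm (excitation 280 nm) was normalized to maximal quenching. All-trans data were averaged over three independent titrations. Kd and N came from a nonlinear least-squares fit to a noninteracting single-site-class binding equation.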"}, "W587F X2IRBP [5]": {"molecular_target": "W587F X2IRBP", "experiment": "Titration monitoring quenching of tryptophan fluorescence, W587F mutant", "assay_type": "binding, Xenopus"}, "W450F X2IRBP [6]": {"test_system": "W450F X2IRBP", "experiment": "Titration monitoring quenching of tryptophan fluorescence, W450F mutant", "assay_type": "binding, Xenopus", "conditions": "all-trans retinol, excitation 280 nm, emission 340 nm", "summary_of_the_method": "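Intrinsic tryptophan fluorescence quenching (ex 280 nm, em 340 nm) of tag-free recombinant Xenopus X2IRBP mutants during all-trans retinol titration. Signal normalized to the maximum quenching. Runs alternated between the W450F and W587F proteins, three titrations each, and were averaged. Binding parameters from a nonlinear least-squares fit to a single-class, noninteracting-site equation.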"}, "[7]": {"molecular_target": "X2IRBP (second module of Xenopus IRBP), wild-type sequence", "experiment": "Energy transfer titration, X2IRBP of wild-type sequence", "assay_type": "binding", "conditions": "read-out: Kd, Energy Transfer; all-trans retinol; excitation 280 nm, emission 480 nm; Figure 4", "summary_of_the_method": "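X2IRBP (Xenopus IRBP residues 313–612) was expressed in E. coli BLR(DE3) as a His-tag fusion, TEV-cleaved, and purified by Ni-affinity and Q Sepharose. Concentration was set by A280 and amino acid analysis. All-trans retinol from fresh ethanol stocks was titrated in. Three independent titrations were averaged. Kd and N came from a nonlinear least-squares fit assuming a single class of noninteracting sites.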"}, "W450F X2IRBP [8]": {"molecular_target": "W450F X2IRBP", "experiment": "Energy transfer titration, W450F mutant", "assay_type": "binding, Xenopus", "conditions": "read-out: Kd, Energy Transfer, all-trans retinol, Figure 4", "summary_of_the_method": "(§1)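 Tag-free Xenopus IRBP second module (residues 313–612; His-tag cut by TEV protease), expressed in E. coli BLR(DE3) at 22°C for 18 h and purified on nickel then Q Sepharose columns. Titrated with all-trans retinol (fresh ethanol stock) and read by energy transfer (ex 280 nm, em 480 nm). Runs alternated between the two mutants, three per mutant, then averaged. Kd and N from a nonlinear least-squares fit to a single-class, noninteracting-site equation.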"}, "W587F X2IRBP [9]": {"molecular_target": "W587F X2IRBP", "experiment": "Energy transfer titration, W587F mutant", "assay_type": "binding, Xenopus", "conditions": "read-out: Kd, Energy Transfer, all-trans retinol, Figure 4", "summary_of_the_method": "as §1"}, "X2IRBP": {"test_system": "X2IRBP", "assay_type": "binding, Xenopus", "conditions": "oleic acid 0.67 to 2.66 μM; X2IRBP 1 μM; retinol fluorescence enhancement", "summary_of_the_method": "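X2IRBP (1 μM; recombinant Xenopus, tag removed by TEV) titrated with all-trans or 11-cis retinol in the presence of oleic acid at 0.67 to 2.66 μM. Binding followed by retinol fluorescence enhancement (ex 330 nm, em 480 nm).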"}, "[10]": {"conditions": "11-cis retinol, X2IRBP of wild-type sequence, Figure 6"}}, "note": "Like-named read-outs stand apart in the source and are kept apart here."}
{"smiles": "CC1=C(/C=C/C(C)=C/C=C\\C(C)=C\\CO)C(C)(C)CCC1", "note": "[11-cis retinol]", "values": [{"measurement": "Kd", "setting": "W587F X2IRBP [1]", "value": "132 ± 56", "unit": "nM"}, {"measurement": "Kd", "setting": "[2]; [10]", "value": "77 ± 15", "unit": "nM"}, {"measurement": "Kd", "setting": "W450F X2IRBP [3]; read-out: Kd, Enhancement, 11-cis retinol, excitation 324 nm, emission 475 nm, Figure 7", "value": "218 ± 62", "unit": "nM"}, {"measurement": "Kd", "setting": "[4]; [10]", "value": "42 ± 9", "unit": "nM"}, {"measurement": "Kd", "setting": "W587F X2IRBP [5]; read-out: Kd, Quenching, 11-cis retinol, excitation 280 nm, emission 340 nm, Figure 7", "value": "24 ± 10", "unit": "nM"}]}
{"smiles": "CC1=C(/C=C/C(C)=C/C=C/C(C)=C/CO)C(C)(C)CCC1", "note": "[all-trans retinol]", "values": [{"measurement": "Quenching of tryptophan fluorescence (result in words)", "setting": "W450F X2IRBP [6]", "value": "No significant quenching"}, {"measurement": "Kd", "setting": "[7]", "value": "33 ± 8", "unit": "nM"}, {"measurement": "Kd", "setting": "[2]; all-trans retinol, excitation 330 nm, emission 480 nm, Figure 4", "value": "70 ± 20", "unit": "nM"}, {"measurement": "Kd", "setting": "W450F X2IRBP [3]; read-out: Kd, Enhancement, all-trans retinol, titrations of Figure 4", "value": "450 ± 110", "unit": "nM"}, {"measurement": "Kd", "setting": "[4]; all-trans retinol, Figure 4", "value": "8 ± 3", "unit": "nM"}, {"measurement": "Kd", "setting": "W450F X2IRBP [8]", "value": "290 ± 80", "unit": "nM"}, {"measurement": "Kd", "setting": "W587F X2IRBP [9]", "value": "100 ± 10", "unit": "nM"}, {"measurement": "Kd", "setting": "W587F X2IRBP [5]; read-out: Kd, Quenching, all-trans retinol, titrations of Figure 4", "value": "50 ± 10", "unit": "nM"}]}
{"smiles": "CCCCCCCC/C=C\\CCCCCCCC(=O)O", "note": "[oleic acid]", "values": [{"measurement": "Manner of inhibition of 11-cis and all-trans retinol binding to X2IRBP", "setting": "X2IRBP", "value": "noncompetitive"}]}
